# Assay results pooled from the literature.
# Compare with care: the assays were run in different laboratories.
Structure (SMILES),assay,test system,setting,quantity,result
c1cnc2ccc(Nc3nc(NC4CC4)c4nc[nH]c4n3)cc2c1,,"human, plasma","oral, 400 mg/m², patients",MRT(0-t),6.8 h
CC(C)(C)c1ccc(O)c(CN(Cc2cc(C(C)(C)C)ccc2O)C2CCC(NC(N)=O)CC2)c1 (stereo not drawn),,"male C57BL/6 mouse, brain","intraperitoneal, 10 mg/kg, single dose",half-life,7.08 h
O=S(=O)(c1ccc(-c2ccc3nccc(Nc4ccncn4)c3c2)cc1)N1CCOCC1,,"female BALB/c mouse, plasma","intraperitoneal, 10 mg/kg, 4.8 min",concentration,2340 ng/mL
CC(C)(O)c1ccccc1-c1ccc2[nH]c(/C=C/c3ccc(C(F)(F)F)cc3)nc2c1,,"male human, plasma","oral, 60 mg, single dose, fasted, healthy volunteers",MRT,91.4 h
O=c1nc(N2CCN(CC3CCCCC3)CC2)sc2c([N+](=O)[O-])cc(C(F)(F)F)cc12,,"CD-1 mouse, plasma","oral, 100 mg/kg, 8 h",concentration,336 ng/mL
CC(C)Oc1cccc(-c2cnc(N3CCC(C(N)=O)CC3)s2)c1,,"male Swiss mouse, brain","oral, 30 mg/kg, 1 h, single dose",concentration,207 ng/g
CS(=O)(=O)CCC#N,,"human, plasma","oral, 1000 mg, single dose, fasted",MRT,32.5 h
CCCN(CCC)CCc1cccc2c1CC(=O)N2,metabolic stability,"dog, hepatocytes",1 µM,hepatocyte CLint,16.3 µL/min/10⁶ cells
CC(C)CN(C[C@@H](O)[C@H](Cc1ccccc1)NC(=O)O[C@H]1CO[C@H]2OCC[C@H]21)S(=O)(=O)c1ccc(N)cc1,,"BALB/c mouse, brain","intravenous, 2.5 mg/kg, 6 h",concentration,1.36 ng/g
O=C(O)C1CCN(c2ncc(-c3ccc4c(c3)OCCCO4)s2)CC1,,"male Swiss mouse, plasma","oral, 30 mg/kg, 4 h, single dose",concentration,3890 ng/mL
O=c1c(O)c(-c2ccc(O)c(O)c2)oc2cc(O)cc(O)c12,,"human, plasma","oral, 500 mg, single dose, fasted, healthy volunteers",MRT(0-t),6.84 h
CC[C@H](C)[C@@H]1NC(=O)[C@@](C)(NC(=O)[C@H](CCCNC(=N)N)NC(=O)[C@H](CC(C)C)NC(=O)[C@@H](NC(=O)[C@H](CCC(N)=O)NC(=O)[C@H](CC(C)C)NC(C)=O)[C@@H](C)O)CCCC=CCCC[C@@](C)(C(=O)N[C@@H](CC(C)C)C(=O)N[C@@H](Cc2ccc3ccccc3c2)C(N)=O)NC(=O)[C@H](CCCNC(=N)N)NC(=O)[C@H](CCC(N)=O)NC1=O,,"male BALB/c mouse, plasma","intramuscular, 5 mg/kg",half-life,10.6 h
CC(C)(Nc1nc(-c2ccccn2)nc2ccccc12)c1ccccn1,,"female BALB/c mouse, plasma","oral, 50 mg/kg, 2 h",concentration,4230 ng/mL
Cc1ccc(C(CC(=O)c2ccc(Oc3ccccc3)c(O)c2)C(N)=O)cc1 (stereo not drawn),HPLC,,,chromatographic logP,4.06
Oc1cccc(/C=C/c2ccccc2)c1,HPLC,,,chromatographic logP,> 3.14
c1ccc(-c2nc(N3CCC(c4ccccn4)C3)c3ccccc3n2)nc1 (stereo not drawn),,"female BALB/c mouse, plasma","oral, 50 mg/kg, 8 h",concentration,19.6 ng/mL
Cn1cnc2c(F)c(Nc3ccc(Br)cc3Cl)c(C(=O)NOCCO)cc21,,"nude mouse, liver","oral, 10 mg/kg, single dose, tumour-bearing",half-life,2.7 h
CC1=NN(CNc2ccccc2)C(=O)C1=NNn1c(-c2ccccc2)nc2ccccc2c1=O,,,,logP,4.49
